The values that follow come from ChEMBL document CHEMBL4825662 (J Med Chem, 2021).

The term Cmax denotes the peak of the concentration-time curve. Broadly, the half-life is the time in which the quantity being followed falls by half. Read a low half-life as fast loss. The term Papp B→A denotes the apparent permeability from the basolateral to the apical side of a cell layer. Usually CC50 stands for the concentration at which the toxic effect on the cells reaches its halfway point. A lower CC50 goes with harm at low concentration. As a reminder, the Tmax is the time from dosing to the highest level. In general, bioavailability refers to dose-corrected exposure relative to a reference, in per cent. What is called EC50 is the concentration at which the effect is half-maximal. Lower therefore signals higher potency in that assay. Broadly, the Papp A→B is how fast a substance crosses the layer from the apical side. What is called efflux ratio is the permeability from basolateral to apical divided by that in the opposite direction, in the common usage.

Data set [1] is described as follows: Volume of distribution at steady state in Sprague-Dawley rat at 1 mg/kg, iv administered […] measured after 0.02 to 24 hrs by tandem liquid chromatography/mass spectrometry. It is filed as ADME, organism-based. The following applies: in vivo, time 0.02-24 hrs, read-out: Vdss. The method, boiled down: (§1)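 Male Sprague–Dawley rats (200–250 g), 3 per route. IV bolus at 1 mg/kg, 1 mg/mL in 40:60 dimethylacetamide/saline; oral gavage at 5 or 10 mg/kg, 5 mg/mL in 1% methyl cellulose, 0.1% Tween 80 in water. Serial blood at 0.02–24 h (ten points) into heparin, spun at 4 °C, plasma frozen; acetonitrile protein precipitation, ESI LC-MS/MS with matrix curve and internal standards.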

A short description of data set [2]: Cmax in Sprague-Dawley rat at 5 mg/kg, po administered via gavage measured after 0.02 to 24 hrs by tandem liquid chromatography/mass spectrometry. Also noted: route oral, dose 5 mg/kg, time upper 24 hrs, time lower 0.02 hrs. The following applies: in vivo. It is filed as ADME, organism-based. In outline: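 Male Sprague–Dawley rats weighing 200–250 g, 3 per route, were used. The i.v. bolus was 1 mg/kg at 1 mg/mL in 40:60 dimethylacetamide/saline. Oral gavage doses were 5 or 10 mg/kg at 5 mg/mL in 1% methyl cellulose with 0.1% Tween 80. Heparinized blood was taken at 0.02–24 h (ten time points). Plasma was analyzed by LC-MS/MS after acetonitrile precipitation.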

The nature of data set [3]: Half life in CD1 mouse at 1 mg/kg, iv measured after 0.03 to 24 hrs by UHPLC-TOF method. It is filed as ADME, organism-based. As to conditions: in vivo, time 0.03-24 hrs.
Data set [4] is described as follows: Cmax in CD1 mouse at 5 mg/kg, po measured after 0.03 to 24 hrs by UHPLC-TOF method. Further details: route oral, time upper 24 hrs, time lower 0.03 hrs, dose 5 mg/kg. Type of data set: ADME, organism-based. As to conditions: in vivo.
The nature of data set [5]: Apparent permeability across basolateral side to apical side in MDCK-MDR1 cells at 10 uM measured at 60 mins by LC-MS/MS analysis. It is filed as ADME, cell-based, Canis lupus familiaris. As to conditions: dog.
Data set [6] in a line: Clearance in CD1 mouse at 1 mg/kg, iv measured after 0.083 to 24 hrs by UHPLC-TOF method. Type of data set: ADME, organism-based. As to conditions: in vivo, time 0.083-24 hrs.
Data set [7] in a line: Volume of distribution at steady state in CD1 mouse at 1 mg/kg, iv measured after 0.083 to 24 hrs by UHPLC-TOF method. Type of data set: ADME, organism-based. The following applies: in vivo, time 0.083-24 hrs, read-out: Vdss. The method, boiled down: (§2)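 Male CD-1 mice, acclimatized and individually housed, dosed IV and PO as amorphous-solid suspension. Terminal cardiac-puncture blood into heparinized tubes on wet ice, centrifuged at 4 °C within 15 min; plasma snap-frozen at −20 °C. IV arm sampled 2 min–24 h, oral arm 5 min–24 h. Plasma analysed by UHPLC-quadrupole-TOF MS.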

Data set [8] can be described thus: Intrinsic clearance in Sprague-Dawley rat liver microsomes preincubated followed by NADPH addition and measured up to 45 mins by LC-MS/MS analysis. Type of data set: ADME, Microsome. A general note: Liver microsomes are a subcellular fraction often used to study metabolism.
Data set [9] can be described thus: Cytotoxicity against human HepG2 cells by MTT assay. It is filed as cell-based. The method, boiled down: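 Viability was assessed by MTT after culture with compound at 0.01 nM to 100 μM, run in parallel with plaque reduction assays. Values are the average of at least two testing occasions.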
Data set [10] in a line: Tmax in Sprague-Dawley rat at 10 mg/kg, po measured after 0.02 to 24 hrs by UHPLC-TOF method. Type of data set: ADME, organism-based. As to conditions: Sprague-Dawley, in vivo, time 0.02-24 hrs, read-out: Tmax.
The nature of data set [11]: Tmax in CD1 mouse at 5 mg/kg, po measured after 0.083 to 24 hrs by UHPLC-TOF method. Type of data set: ADME, organism-based. As to conditions: in vivo, time 0.083-24 hrs. The method, boiled down:
as §2

The nature of data set [12]: Thermodynamic solubility in PBS at 1 to 100 uM at pH 7.4 by HPLC-UV method. It is filed as physicochemical. As to conditions: dose 1-100 µM, read-out: Therm_solubility.
A short description of data set [13]: Intrinsic clearance in human liver microsomes preincubated followed by NADPH addition and measured up to 45 mins by LC-MS/MS analysis. It is filed as ADME, Microsome.
Data set [14] can be described thus: Oral bioavailability in Sprague-Dawley rat at 10 mg/kg administered via gavage measured after 0.02 to 24 hrs by tandem liquid chromatography/mass spectrometry. Type of data set: ADME, organism-based. The following applies: in vivo, time 0.02-24 hrs. In outline:
as §1

Data set [15] in a line: Cmax in Sprague-Dawley rat at 10 mg/kg, po measured after 0.02 to 24 hrs by UHPLC-TOF method. Type of data set: ADME, organism-based. Also noted: route oral, dose 10 mg/kg, time 0.02-24 hrs. The following applies: in vivo.
In a further data set the test system is Human orthopneumovirus. Description: Antiviral activity against Respiratory syncytial virus A2 infected in human Huh7 cells by Plaque reduction assay. Type of data set: functional, organism-based. The following applies: A2, Huh-7. In outline: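 Huh-7 cells were infected with RSV strain A2 in the presence of compound. Values are the average of at least two testing occasions.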
In general terms: Plaque reduction counts the foci of infection that form in a cell layer.

A short description of data set [16]: Oral bioavailability in CD1 mouse at 5 mg/kg measured after 0.03 to 24 hrs by UHPLC-TOF method. Type of data set: ADME, organism-based. The following applies: in vivo, time 0.03-24 hrs. In outline:
as §2

Data set [17] in a line: Half life in Sprague-Dawley rat at 10 mg/kg, po measured after 0.25 to 24 hrs by UHPLC-TOF method. It is filed as ADME, organism-based. As to conditions: in vivo, time 0.25-24 hrs.
A short description of data set [18]: Clearance in Sprague-Dawley rat at 1 mg/kg, iv administered […] measured after 0.02 to 24 hrs by tandem liquid chromatography/mass spectrometry. Type of data set: ADME, organism-based. As to conditions: in vivo, time 0.02-24 hrs.
The nature of data set [19]: Intrinsic clearance in Beagle dog liver microsomes preincubated followed by NADPH addition and measured up to 45 mins by LC-MS/MS analysis. It is filed as ADME, Canis lupus familiaris, Microsome.
Data set [20] can be described thus: Apparent permeability across apical to basolateral side in MDCK-MDR1 cells at 10 uM measured at 60 mins by LC-MS/MS analysis. Type of data set: ADME, cell-based, Canis lupus familiaris. The following applies: dog, MDCK-MDR1.
Data set [21] is described as follows: Efflux ratio of apparent permeability in MDCK-MDR1 cells at 10 uM measured at 60 mins by LC-MS/MS analysis. The following applies: dog, MDCK-MDR1. Type of data set: ADME, cell-based, Canis lupus familiaris.

Converted amounts (≈) assume the structure as drawn.

Take `NCc1ccc2c(c1)nc(CN1C(=O)C3(CC3)c3cccc(F)c31)n2CCCC(F)(F)F`: the Vd was found to be 11 L/kg in data set [1] and 11.3 L/kg in data set [7]. In addition, the Cmax in [2] was found to be 0.0443 µg/mL; in data set [4], 0.11 µg/mL; in data set [15], 0.0443 µg/mL. For the same compound, the values for the half-life in [3] and in data set [17] were 2.4 h and 0.8 h, respectively. In data set [5], the Papp B→A at 1 h, 10 µM stood at 27 nm/s. Besides, the clearance was 4.56 L/h/kg in data set [6] and 12.5 L/h/kg in data set [18]. In data set [8], this compound gave a Microsomal intrinsic clearance of 0.7 µL/min. The CC50 in data set [9] is > 25000 nM. In addition, the results for the Tmax in data set [10] and in [11] were 2.1 h and 2 h, respectively. For the same compound, the solubility thermodynamic in [12] turned out to be 1180 µM (≈ 526 µg/mL). In addition, in data set [13], the “intrinsic clearance (CLint)” value worked out at 2.9 µL/min. The results for the bioavailability in data set [14] and in data set [16] were 13.8% and 12.9%, respectively. In the data set on Human orthopneumovirus, the EC50 is 2.3 nM. Further, the intrinsic clearance in data set [19] came out at 2 µL/min. Besides, the Papp A→B at 1 h, 10 µM in data set [20] was 4 nm/s. The efflux ratio at 1 h, 10 µM in data set [21] came out at 7.5.
